As a reminder, the IC50 is the concentration that gives 50% inhibition.

Active and inactive are the calls of the source. The calls are words filed in the database; no cut-off is given here.

This is an account of results in ChEMBL document CHEMBL1147012 (Bioorg Med Chem Lett, 2006).

In assay [1] the test system is PC-3. The assay is described as follows: Cytotoxicity against human PC3 cell line. Format: functional, cell-based.
The target in assay [2] is Tubulin. The assay is described as follows: Inhibition of microtubule polymerization. Format: functional, Homo sapiens. In short, it runs like this:
(§1)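 Microtubule polymerization assay run with a fixed, short incubation time.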

In assay [3] the target is T1, Tubulin (Homo sapiens) (UniProt P68371+Q9H4B7+P0DPH7+P68366+Q13509+Q71U36+P04350+Q3ZCM7+P07437+P68363+Q9BQE3+Q6PEY2+Q13885+Q9BVA1+Q9BUF5). Description: Inhibition of microtubule polymerization up to 150 uM.
In assay [4] the target is T1, Tubulin (Homo sapiens). The assay is described as follows: Inhibition of microtubule polymerization up to 150 uM. Format: functional. In short, it runs like this: as §1

With `COc1cc2c(c(OC)c1OC)-c1ccc(OC)c(=O)cc1[C@@H](NS(=O)(=O)c1ccc([N+](=O)[O-])cc1[N+](=O)[O-])CC2`, the values for the IC50 in assay [1] and in assay [2] were 0.05 µM and 9.7 µM, respectively.
`CCN[C@H]1CCc2cc(OC)c(OC)c(OC)c2-c2ccc(=O)c(OC)cc21` came in with an IC50 in assay [1] of 1.72 µM. For the same molecule, in assay [3], the outcome was inactive.
For the molecule `COc1cc2c(c(OC)c1OC)-c1ccc(OC)c(=O)cc1[C@@H](/N=C(/C)S)CC2`, the IC50 in assay [1] came out at 0.0975 µM; in assay [2] it was 2.2 µM.
Consider `COc1cc2c(c(OC)c1OC)-c1ccc(=O)c(OC)cc1[C@@H](/N=C(/C)S)CC2`, for which the outcome in assay [4] was inactive. Besides, half-maximal inhibition in assay [1] (IC50) was put at 1.75 µM.
Take `COc1cc2c(c(OC)c1OC)-c1ccc(=O)c(OC)cc1[C@@H](NS(=O)(=O)c1ccccc1[N+](=O)[O-])CC2`: the half-inhibitory concentration (IC50) in assay [1] came to 0.905 µM; in assay [2], 58 µM.
As to `COc1cc2c(c(OC)c1OC)-c1ccc(=O)c(OC)cc1[C@@H](NS(=O)(=O)c1ccc([N+](=O)[O-])cc1[N+](=O)[O-])CC2`, the IC50 in assay [1] is 10.2 µM; in assay [2] it was 59 µM.
Consider `CCN[C@H]1CCc2cc(OC)c(OC)c(OC)c2-c2ccc(OC)c(=O)cc21`, for which, in assay [1], the IC50 was 0.0176 µM. In other words, the double-digit nanomolar range.
In the case of `COc1cc2c(c(OC)c1OC)-c1ccc(OC)c(=O)cc1[C@@H](NS(=O)(=O)c1ccccc1[N+](=O)[O-])CC2`, the IC50 in assay [1] is 0.0198 µM; in assay [2], 5.6 µM.
On the same counts, the results for `COc1cc2c(c(OC)c1OC)-c1ccc(OC)c(=O)cc1[C@@H](Nc1ccc([N+](=O)[O-])cc1[N+](=O)[O-])CC2` are 0.009 µM and 4.6 µM.
Consider `COc1cc2c(c(OC)c1OC)-c1ccc(=O)c(OC)cc1[C@@H](NC(C)=O)CC2` [ISOCOLCHICINE], for which it took 4.6 µM to reach half-maximal inhibition in assay [1] (IC50). This counts as single-digit micromolar.
Consider `COc1cc2c(c(OC)c1OC)-c1ccc(=O)c(OC)cc1[C@@H](NCC(C)=O)CC2`, for which the IC50 in assay [1] is 0.093 µM; in assay [2], 68 µM.
In turn, `COc1cc2c(c(OC)c1OC)-c1ccc(=O)c(OC)cc1[C@@H](Nc1ccc([N+](=O)[O-])cc1[N+](=O)[O-])CC2` displayed an IC50 in assay [1] of 5.7 µM.
`COc1cc2c(c(OC)c1OC)-c1ccc(OC)c(=O)cc1[C@@H](NCC(C)=O)CC2` returned an IC50 in assay [1] of 0.0076 µM.
